Values after ≈ are worked out from the molar mass of the structure shown.
Experiments:
Plasma [1] = assay: Cmax in healthy human plasma assessed as metabolite BAY 78-1789 Cmax at 80 mg, po administered as four 20 mg immediate release tablets daily for 3 days during 10 hrs overnight fasting state measured after 1 day; type: ADME, organism-based; parameters: dose 80 mg, route oral; details: in vivo, 24 h
How it was run: (§1)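 Healthy Caucasian males took tablets once daily for 3 days with 240 ml water after a 10-h fast. Heparinised blood was drawn predose and at 0.25–14 h after the first and last doses. Plasma parent drug and metabolites M1–M3 were measured by LC/MS-MS (MRM, deuterated internal standard). Noncompartmental analysis gave Cmax observed, t1/2 = 0.693/kel and MRT = AUMC/AUC. Values are geometric means.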

Plasma [2] = assay: Cmax in healthy human plasma assessed as metabolite BAY 78-1789 Cmax at 80 mg, po administered as four 20 mg immediate release tablets daily for 3 days during 10 hrs overnight fasting state measured after 3 day; type: ADME, organism-based; parameters: dose 80 mg, route oral; details: in vivo, 72 h; how it was run: as §1
Plasma [3] = assay: AUC in healthy human plasma assessed as metabolite BAY 78-1789 AUC at 80 mg, po administered as four 20 mg immediate release tablets daily for 3 days during 10 hrs overnight fasting state measured after 1 day; type: ADME, organism-based; parameters: dose 80 mg, time < 10 hr, route oral; details: in vivo
How it was run: (§2)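 Healthy Caucasian male volunteers took 40 mg (two 20-mg IR tablets) or 80 mg (four tablets) orally once daily for 3 days, with 240 ml water after a 10-h fast. Plasma was sampled predose to 14 h after the first and last doses. M1/M2/M3 were quantified by LC/MS-MS MRM against a D4-labelled internal standard. Cmax was read from observed data and AUC by log-linear trapezoidal rule, noncompartmental, geometric means.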

Plasma [4] = assay: AUC in healthy human plasma assessed as metabolite BAY 78-1789 AUC at 80 mg, po administered as four 20 mg immediate release tablets daily for 3 days during 10 hrs overnight fasting state measured after 3 day; type: ADME, organism-based; parameters: dose 80 mg, time < 10 hr, route oral; details: in vivo; how it was run: as §2
Plasma [5] = assay: Tmax in healthy human plasma assessed as metabolite BAY 78-1789 Tmax at 80 mg, po administered as four 20 mg immediate release tablets daily for 3 days during 10 hrs overnight fasting state measured after 1 day; type: ADME, organism-based; details: in vivo, 24 h
How it was run: (§3)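 Healthy Caucasian men (8 active, 4 placebo per dose) dosed with tablets daily for 3 days after 10-h fast. Lithium-heparin plasma sampled predose and 0.25–14 h after day-1 and day-3 doses, stored frozen. Parent and M1–M3 quantified by LC/MS-MS in positive-ion MRM. Tmax taken directly from observed individual data.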

Plasma [6] = assay: Tmax in healthy human plasma assessed as metabolite BAY 78-1789 Tmax at 80 mg, po administered as four 20 mg immediate release tablets daily for 3 days during 10 hrs overnight fasting state measured after 3 day; type: ADME, organism-based; details: in vivo, 72 h; how it was run: as §3
Plasma [7] = assay: Half life in healthy human plasma assessed as metabolite BAY 78-1789 Half life at 80 mg, po administered as four 20 mg immediate release tablets daily for 3 days during 10 hrs overnight fasting state measured after 1 day; type: ADME, organism-based; details: in vivo; how it was run: as §1
Plasma [8] = assay: Half life in healthy human plasma assessed as metabolite BAY 78-1789 Half life at 80 mg, po administered as four 20 mg immediate release tablets daily for 3 days during 10 hrs overnight fasting state measured after 3 day; type: ADME, organism-based; details: in vivo, 72 h; how it was run: as §1
Plasma [9] = assay: Cmax in healthy human plasma assessed as metabolite BAY 78-1789 Cmax at 80 mg, po administered as single ascending doses during 10 hrs overnight fasting state; type: ADME, organism-based; parameters: dose 80 mg, route oral; details: in vivo
How it was run: (§4)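 Healthy Caucasian male volunteers, single oral dose with 240 ml water after a 10-h overnight fast. Heparinised venous blood was drawn predose and at 0.25–14 h. Plasma was stored frozen. Parent drug and metabolites M1–M3 were measured by LC/MS-MS (MRM, deuterated internal standard). Noncompartmental analysis gave Cmax observed, t1/2 = 0.693/kel (terminal regression) and MRT = AUMC/AUC. Values are geometric means.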

Plasma [10] = assay: AUC (0 to infinity) in healthy human plasma assessed as metabolite BAY 78-1789 AUC (0 to infinity) at 80 mg, po administered as single ascending doses during 10 hrs overnight fasting state; type: ADME, organism-based; parameters: dose 80 mg, time infinity, route oral; details: in vivo
How it was run: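 Healthy Caucasian male volunteers, single oral dose of 80 mg as four 20-mg immediate-release tablets, taken with 240 ml water after a 10-h overnight fast. Lithium-heparin venous blood was drawn predose and at 0.25–14 h, and plasma was stored frozen. Metabolites M1/M2/M3 were measured by LC/MS-MS (positive-ion MRM, deuterated internal standard). Noncompartmental analysis, AUC by log-linear trapezoidal rule extrapolated to infinity (Clast/kel), geometric means.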

Plasma [11] = assay: Half-life in healthy human plasma assessed as metabolite BAY 78-1789 half-life at 80 mg, po administered as single ascending doses during 10 hrs overnight fasting state; type: ADME, organism-based; details: in vivo; how it was run: as §4
Plasma [12] = assay: Ratio of AUC (0 to infinity) for metabolite BAY 78-1789 to AUC (0 to infinity) for compound in healthy human plasma at 40 mg, po administered as single dose for 3 days measured after 1 day; type: ADME, organism-based; details: in vivo, 24 h
How it was run: (§5)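 Healthy Caucasian men (8 active, 4 placebo per dose) dosed with tablets daily for 3 days after 10-h fast. Plasma sampled 0.25–14 h after first and last doses. Parent and metabolites M1–M3 measured by LC/MS-MS (200 µl plasma). Metabolic ratio is metabolite AUC0-∞ divided by parent AUC0-∞ (log-linear trapezoidal, extrapolated by last concentration/kel). First vs third dose compared by paired t test.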

Plasma [13] = assay: Ratio of AUC (0 to infinity) for metabolite BAY 78-1789 to AUC (0 to infinity) for compound in healthy human plasma at 40 mg, po administered as single dose for 3 days measured after 3 days; type: ADME, organism-based; details: in vivo, 72 h; how it was run: as §5
Plasma [14] = assay: Ratio of AUC (0 to infinity) for metabolite BAY 78-1789 to AUC (0 to infinity) for compound in healthy human plasma at 80 mg, po administered as single dose for 3 days measured after 1 day; type: ADME, organism-based; details: in vivo, 24 h; how it was run: as §5
Plasma [15] = assay: Ratio of AUC (0 to infinity) for metabolite BAY 78-1789 to AUC (0 to infinity) for compound in healthy human plasma at 80 mg, po administered as single dose for 3 days measured after 3 days; type: ADME, organism-based; details: in vivo, 72 h; how it was run: as §5
Plasmodium falciparum = assay: Antimalarial activity against Plasmodium falciparum K1 in human plasma assessed as inhibition of hypoxanthine uptake by intraerythrocytic malaria parasites by hypoxanthine incorporation assay; type: functional, organism-based
How it was run: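 K1 or TM90-C2A parasites were sorbitol-synchronized and cultured in RPMI 1640. Drug was diluted in drug-free human serum (0.04–40 ng/ml) or subject plasma was diluted twofold (8–8,192). Parasites were added at 2% hematocrit, 1% parasitemia (>95% rings), and [3H]hypoxanthine uptake was measured over 48 h. IC50 or ID50 came from concentration or dilution-response curves. Equivalent concentration = ID50 × IC50.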

Plasma [16] = assay: Cmax in healthy human plasma assessed as metabolite BAY 78-1789 Cmax at 40 mg, po administered as two 20 mg immediate release tablets daily for 3 days during 10 hrs overnight fasting state measured after 1 day; type: ADME, organism-based; parameters: dose 40 mg, route oral; details: in vivo, 24 h; how it was run: as §1
Plasma [17] = assay: Cmax in healthy human plasma assessed as metabolite BAY 78-1789 Cmax at 40 mg, po administered as two 20 mg immediate release tablets daily for 3 days during 10 hrs overnight fasting state measured after 3 day; type: ADME, organism-based; parameters: dose 40 mg, route oral; details: in vivo, 72 h; how it was run: as §1
Plasma [18] = assay: AUC in healthy human plasma assessed as metabolite BAY 78-1789 AUC at 40 mg, po administered as two 20 mg immediate release tablets daily for 3 days during 10 hrs overnight fasting state measured after 1 day; type: ADME, organism-based; parameters: time < 10 hr, dose 40 mg, route oral; details: in vivo; how it was run: as §2
Plasma [19] = assay: AUC in healthy human plasma assessed as metabolite BAY 78-1789 AUC at 40 mg, po administered as two 20 mg immediate release tablets daily for 3 days during 10 hrs overnight fasting state measured after 3 day; type: ADME, organism-based; parameters: time < 10 hr, dose 40 mg, route oral; details: in vivo; how it was run: as §2
Plasma [20] = assay: Tmax in healthy human plasma assessed as metabolite BAY 78-1789 Tmax at 40 mg, po administered as two 20 mg immediate release tablets daily for 3 days during 10 hrs overnight fasting state measured after 1 day; type: ADME, organism-based; details: in vivo, 24 h; how it was run: as §3
Plasma [21] = assay: Tmax in healthy human plasma assessed as metabolite BAY 78-1789 Tmax at 40 mg, po administered as two 20 mg immediate release tablets daily for 3 days during 10 hrs overnight fasting state measured after 3 day; type: ADME, organism-based; details: in vivo, 72 h; how it was run: as §3
Plasma [22] = assay: Half life in healthy human plasma assessed as metabolite BAY 78-1789 Half life at 40 mg, po administered as two 20 mg immediate release tablets daily for 3 days during 10 hrs overnight fasting state measured after 1 day; type: ADME, organism-based; details: in vivo, 24 h; how it was run: as §1
Plasma [23] = assay: Half life in healthy human plasma assessed as metabolite BAY 78-1789 Half life at 40 mg, po administered as two 20 mg immediate release tablets daily for 3 days during 10 hrs overnight fasting state measured after 3 day; type: ADME, organism-based; details: in vivo, 72 h; how it was run: as §1

SMILES: C[C@@H]1[C@H](O)C[C@H]2[C@@H](C)[C@H](N3CCS(=O)(=O)CC3)O[C@@H]3O[C@]4(C)CC[C@@H]1[C@]32OO4
- Cmax (Plasma [1]): 51.9 ng/mL
- Cmax (Plasma [2]): 38.2 ng/mL
- AUC (Plasma [3]): 213.1 ng·h/mL
- AUC (Plasma [4]): 165.1 ng·h/mL
- Tmax (Plasma [5]): 2 h
- Tmax (Plasma [6]): 2.5 h
- t1/2 (Plasma [7]): 1.83 h
- t1/2 (Plasma [8]): 1.86 h
- Cmax (Plasma [9]): 74.3 ng/mL
- AUC (Plasma [10]): 294.8 ng·h/mL
- t1/2 (Plasma [11]): 1.59 h
- Ratio (Plasma [12]): 0.54
- Ratio (Plasma [13]): 0.47
- Ratio (Plasma [14]): 0.65
- Ratio (Plasma [15]): 0.52
- IC50 (Plasmodium falciparum): 2.3 ng/mL (≈ 5.51 nM)
- Cmax (Plasma [16]): 27.8 ng/mL
- Cmax (Plasma [17]): 22.5 ng/mL
- AUC (Plasma [18]): 95.9 ng·h/mL
- AUC (Plasma [19]): 84.9 ng·h/mL
- Tmax (Plasma [20]): 2 h
- Tmax (Plasma [21]): 2.5 h
- t1/2 (Plasma [22]): 1.52 h
- t1/2 (Plasma [23]): 1.69 h

Source: ChEMBL document CHEMBL1671864, “First assessment in humans of the safety, tolerability, pharmacokinetics, and ex vivo pharmacodynamic antimalarial activity of the new artemisinin derivative artemisone” (Antimicrob Agents Chemother, 2008)
